# Results from PMC4607043 (International journal of biological macromolecules, 2015).
# Experiments:
# ATP synthase = conditions: cited from earlier work
# βD380R/βD386R [1] = experiment: Growth on succinate plates; assay type: cell-based, E. coli; conditions: 3 days, estimated by eye, means of four to six experiments
# In short: (§1)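 E. coli DK8 carrying plasmid-borne ATP synthase genes (wild-type pBWU13.4; mutants made by site-directed mutagenesis and sequence-verified) were grown on plates with succinate as the non-fermentable carbon source, with or without test peptide. Growth was scored by eye after 3 days on a scale from ++++ (normal/heavy) to − (none). Values are means of four to six experiments.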
# βD380A/βD386A [2] = experiment: Growth on succinate plates; assay type: cell-based, E. coli; conditions: 3 days, estimated by eye, means of four to six experiments
# In short: as §1
# βD386Q [3] = experiment: Growth yield in limiting glucose; assay type: cell-based, E. coli; conditions: 3–5 mM glucose, wild type in absence of peptides = 100%, means of four to six experiments
# In short: (§2)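 Measures oxidative plus substrate-level phosphorylation as growth on limiting glucose (3–5 mM). The host is E. coli DK8 carrying plasmid pBWU13.4, which encodes all ATP synthase genes, or site-directed βD380/βD386 mutants built on a βY331W background; mutations were confirmed by sequencing. Cultures were grown with or without each of two C-amidated test peptides (>95% HPLC purity, dissolved in deionized water). pUC118/DK8 served as the null strain.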
# [4] = tested on: membrane bound F1Fo ATP synthase mutant βD386R; experiment: Inhibition of ATPase activity, βD386R; assay type: biochemical, Escherichia coli; conditions: at maximal inhibition, preincubated 60 min at room temperature, pH 8.0
# In short: (§3)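 Wild-type or mutant membrane-bound F1Fo was prepared by French press, washed, and taken up in 50 mM TrisSO4 pH 8.0, 2.5 mM MgSO4. It was preincubated with a range of test peptide concentrations for 60 min at room temperature, then assayed with 10 mM NaATP, 4 mM MgCl2, 50 mM TrisSO4 pH 8.5 for 5–10 min using 20–30 µg protein. Reactions were stopped with SDS (3.3% final) and Pi read at OD700 (Taussky–Shorr). Activity is relative to wild type without peptide, from duplicate tubes and two or more membrane preparations.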
# [5] = tested on: membrane bound F1Fo ATP synthase mutant βD380R; experiment: Inhibition of ATPase activity, βD380R; assay type: biochemical, Escherichia coli; conditions: at maximal inhibition, preincubated 60 min at room temperature, pH 8.0
# In short: as §3
# βD380A/βD386A [6] = experiment: Growth yield in limiting glucose; assay type: cell-based, E. coli; conditions: 3–5 mM glucose, wild type in absence of peptides = 100%, means of four to six experiments
# In short: as §2
# βD380R [7] = experiment: Growth on succinate plates; assay type: cell-based, E. coli; conditions: 3 days, estimated by eye, means of four to six experiments
# In short: as §1
# mutant E. coli cells = experiment: Growth in presence of peptides, mutants; assay type: cell-based; conditions: succinate plates and limiting glucose
# βD380A [8] = experiment: Growth yield in limiting glucose; assay type: cell-based, E. coli; conditions: 3–5 mM glucose, wild type in absence of peptides = 100%, means of four to six experiments
# In short: as §2
# βD380Q [9] = experiment: Growth on succinate plates; assay type: cell-based, E. coli; conditions: 3 days, estimated by eye, means of four to six experiments
# In short: as §1
# βD380R/βD386R [10] = experiment: Growth yield in limiting glucose; assay type: cell-based, E. coli; conditions: 3–5 mM glucose, wild type in absence of peptides = 100%, means of four to six experiments
# In short: as §2
# βD386A [11] = experiment: Growth yield in limiting glucose; assay type: cell-based, E. coli; conditions: 3–5 mM glucose, wild type in absence of peptides = 100%, means of four to six experiments
# In short: as §2
# wild type E. coli cells = experiment: Growth in presence of peptides, wild-type; assay type: cell-based; conditions: succinate plates and limiting glucose
# In short: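 Wild-type DK8/pBWU13.4 was grown with test peptide on succinate plates, scored by eye after 3 days, and in limiting glucose (3–5 mM). Glucose growth yield is expressed relative to wild type without peptide, set as 100%. Values are means of four to six experiments.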
# [12] = tested on: membrane bound F1Fo ATP synthase double mutants βD380A/βD386A, βD380Q/βD386Q, or βD380R/βD386R; experiment: Inhibition of ATPase activity, double mutants as a group; assay type: biochemical, Escherichia coli
# In short: as §3
# Wild-type (pBWU13.4/DK8) [13] = experiment: Growth on succinate plates; assay type: cell-based, E. coli; conditions: 3 days, estimated by eye, means of four to six experiments
# In short: as §1
# βD380Q/βD386Q [14] = experiment: Growth on succinate plates; assay type: cell-based, E. coli; conditions: 3 days, estimated by eye, means of four to six experiments
# In short: as §1
# Null (pUC118/DK8) = experiment: Growth yield in limiting glucose; assay type: cell-based, E. coli; conditions: 3–5 mM glucose, wild type in absence of peptides = 100%, means of four to six experiments
# βD386R [15] = experiment: Growth on succinate plates; assay type: cell-based, E. coli; conditions: 3 days, estimated by eye, means of four to six experiments
# In short: as §1
# βD380R [16] = experiment: Growth yield in limiting glucose; assay type: cell-based, E. coli; conditions: 3–5 mM glucose, wild type in absence of peptides = 100%, means of four to six experiments
# In short: as §2
# βY331W [17] = experiment: Growth on succinate plates; assay type: cell-based, E. coli; conditions: 3 days, estimated by eye, means of four to six experiments
# In short: as §1
# βD380A [18] = experiment: Growth on succinate plates; assay type: cell-based, E. coli; conditions: 3 days, estimated by eye, means of four to six experiments
# In short: as §1
# βD386Q [19] = experiment: Growth on succinate plates; assay type: cell-based, E. coli; conditions: 3 days, estimated by eye, means of four to six experiments
# In short: as §1
# βD380Q [20] = experiment: Growth yield in limiting glucose; assay type: cell-based, E. coli; conditions: 3–5 mM glucose, wild type in absence of peptides = 100%, means of four to six experiments
# In short: as §2
# βD380Q/βD386Q [21] = experiment: Growth yield in limiting glucose; assay type: cell-based, E. coli; conditions: 3–5 mM glucose, wild type in absence of peptides = 100%, means of four to six experiments
# In short: as §2
# Wild-type (pBWU13.4/DK8) [22] = experiment: Growth yield in limiting glucose; assay type: cell-based, E. coli; conditions: 3–5 mM glucose, wild type in absence of peptides = 100%, means of four to six experiments
# In short: as §2
# βY331W [23] = experiment: Growth yield in limiting glucose; assay type: cell-based, E. coli; conditions: 3–5 mM glucose, wild type in absence of peptides = 100%, means of four to six experiments
# In short: as §2
# [24] = tested on: membrane bound F1Fo ATP synthase mutants βD380A/Q/R or βD386A/Q/R; experiment: Inhibition of ATPase activity, single mutants as a group; assay type: biochemical, Escherichia coli; conditions: for inhibition of ATPase, single mutants (in words): single mutations with replacement of Asp to Ala, Gln, or Arg
# In short: as §3
# βD386R [25] = experiment: Growth yield in limiting glucose; assay type: cell-based, E. coli; conditions: 3–5 mM glucose, wild type in absence of peptides = 100%, means of four to six experiments
# In short: as §2
# βD386A [26] = experiment: Growth on succinate plates; assay type: cell-based, E. coli; conditions: 3 days, estimated by eye, means of four to six experiments
# In short: as §1
molecule,measurement,setting,value
[Cl][Al]([Cl])[Cl] [AlCl3],maximal inhibition of mutant or wild-type ATP synthase (in words),ATP synthase,partially or incompletely inhibited
[N-]=[N+]=[N-].[Na+] [NaN3],maximal inhibition of mutant or wild-type ATP synthase (in words),ATP synthase,partially or incompletely inhibited
melittin-amide,Growth on succinate plates,βD380R/βD386R [1],++/++
same,Growth on succinate plates,βD380A/βD386A [2],+++/+++
same,Growth yield in limiting glucose,βD386Q [3],74%
same,prevention of inhibition (residual activity),[4],80%
same,residual ATPase activity,[5],80%
same,Growth yield in limiting glucose,βD380A/βD386A [6],75%
same,Growth on succinate plates,βD380R [7],+++/+++
same,growth of mutant cells in presence of peptide (in words),mutant E. coli cells,not much affected
same,Growth yield in limiting glucose,βD380A [8],89%
same,Growth on succinate plates,βD380Q [9],+++/+++
same,Growth yield in limiting glucose,βD380R/βD386R [10],66%
same,Growth yield in limiting glucose,βD386A [11],79%
same,growth of wild-type cells in presence of peptide (in words),wild type E. coli cells,abrogated growth
same,"inhibition of ATPase, double mutants (in words)",[12],very little or no inhibition
same,Growth on succinate plates,Wild-type (pBWU13.4/DK8) [13],±/±
same,Growth on succinate plates,βD380Q/βD386Q [14],+++/+++
same,Growth yield in limiting glucose,Null (pUC118/DK8),43%
same,Growth on succinate plates,βD386R [15],+++/+++
same,Growth yield in limiting glucose,βD380R [16],82%
same,Growth on succinate plates,βY331W [17],±/±
same,Growth on succinate plates,βD380A [18],+++/+++
same,Growth on succinate plates,βD386Q [19],+++/+++
same,Growth yield in limiting glucose,βD380Q [20],90%
same,Growth yield in limiting glucose,βD380Q/βD386Q [21],72%
same,Growth yield in limiting glucose,Wild-type (pBWU13.4/DK8) [22],20%
same,Growth yield in limiting glucose,βY331W [23],22%
same,refractoriness of mutants to peptide induced inhibition (in words),[24]; all of the mutations used in this study (single and double),refractory
same,"inhibition of ATPase, single mutants (in words)",[24],decreased inhibition
same,"inhibition of ATPase, single mutants (in words)",[24]; listed as c-terminal amide bound melittin,only partial inhibition
same,Growth yield in limiting glucose,βD386R [25],70%
same,Growth on succinate plates,βD386A [26],+++/+++
O=[N+]([O-])c1ccc(Cl)c2nonc12 [NBD-Cl],maximal inhibition of mutant or wild-type ATP synthase (in words),ATP synthase,partially or incompletely inhibited
melittin,ATPase inhibitory activity (in words),ATP synthase,strongly inhibited
[Cl][Sc]([Cl])[Cl] [ScCl3],maximal inhibition of mutant or wild-type ATP synthase (in words),ATP synthase,partially or incompletely inhibited
